Source: ChEMBL document CHEMBL3525900, “Pharmacokinetics, distribution, and metabolism of [14C]sunitinib in rats, monkeys, and humans” (Drug Metab Dispos, 2012)

Key:
[1] = test system: Cynomolgus monkey; assay: Cmax as total radioactivity in male cynomolgus monkey plasma at 6 mg/kg, po administered as single dose by LC/MS/MS analysis; format: ADME, organism-based, Macaca fascicularis; parameters: dose 6 mg/kg, dosed compound name [14C]Sunitinib, route oral; conditions: in vivo
Summary of the method: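 Cynomolgus monkeys of both sexes received one oral gavage of [14C]sunitinib L-malate at 6 mg/kg (37 µCi/kg). Femoral-vein blood was taken into heparin from 0.5 to 336 h. Plasma was kept cold and protected from light, then stored at -80 °C. Total radioactivity was by scintillation counting and sunitinib by methanol-extraction LC-MS-MS. Cmax was from raw data, t½ from the log-linear terminal slope, AUC(0-∞) by linear trapezoidal rule.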

[2] = Drug concentration in male Lister Hooded pigmented rat eye assessed as radioactivity per gram of tissue at 20 mg/kg administered as single dose via gastric gavage measured after 72 hrs by autoradiographic analysis; format: ADME, organism-based; parameters: dose 20 mg/kg, dosed compound name [14C]Sunitinib; conditions: in vivo, po
[3] = test system: Large intestine; assay: Drug concentration in male Lister Hooded pigmented rat large intestine assessed as radioactivity per gram of tissue at 20 mg/kg administered as single dose via gastric gavage measured after 72 hrs by autoradiographic analysis; format: ADME, organism-based; parameters: dose 20 mg/kg, dosed compound name [14C]Sunitinib; conditions: in vivo, po
[4] = Drug concentration in male Lister Hooded pigmented rat preputial gland assessed as radioactivity per gram of tissue at 20 mg/kg administered as single dose via gastric gavage measured after 72 hrs by autoradiographic analysis; format: ADME, organism-based; parameters: dose 20 mg/kg, dosed compound name [14C]Sunitinib; conditions: in vivo, po
[5] = test system: Rattus norvegicus; assay: Total drug recovery in female Sprague-Dawley rat at 5 mg/kg, iv administered as single dose during 0 to 72 hrs by liquid scintillation counting; format: ADME, organism-based; parameters: dose 5 mg/kg, dosed compound name [14C]Sunitinib, route intravenous; conditions: in vivo
[6] = test system: Rattus norvegicus; assay: Total drug recovery in male Sprague-Dawley rat at 15 mg/kg, po administered as single dose during 0 to 72 hrs by liquid scintillation counting; format: ADME, organism-based; parameters: dose 15 mg/kg, dosed compound name [14C]Sunitinib, route oral; conditions: in vivo
[7] = test system: Cynomolgus monkey; assay: Drug recovery in cage residue of female cynomolgus monkey at 6 mg/kg, po administered as single dose during 0 to 336 hrs by liquid scintillation counting; format: ADME, organism-based, Macaca fascicularis; parameters: dose 6 mg/kg, dosed compound name [14C]Sunitinib, route oral; conditions: in vivo
[8] = Drug concentration in female albino rat lymph node assessed as radioactivity per gram of tissue at 20 mg/kg administered as single dose via gastric gavage measured after 3 hrs by autoradiographic analysis; format: ADME, organism-based; parameters: dose 20 mg/kg, dosed compound name [14C]Sunitinib; conditions: in vivo, po
Summary of the method: (§1)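 Sprague Dawley albino rats, ca 7-8 weeks old, dosed once by gastric gavage with [14C]sunitinib L-malate (15 mg freebase/kg, 100 µCi/kg). One male and one female killed by CO2 at 3, 6, 24, 72 and 168 h. Carcasses frozen in solid CO2/hexane, embedded and cut into 30 µm sagittal sections, then freeze-dried. Radioactivity quantified by whole-body autoradiography against standards by regression, background subtracted.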

[9] = Drug concentration in male albino rat uveal tract assessed as radioactivity per gram of tissue at 20 mg/kg administered as single dose via gastric gavage measured after 3 hrs by autoradiographic analysis; format: ADME, organism-based; parameters: dose 20 mg/kg, dosed compound name [14C]Sunitinib; conditions: in vivo, po
[10] = test system: Adrenal; assay: Drug concentration in male albino rat adrenal assessed as radioactivity per gram of tissue at 20 mg/kg administered as single dose via gastric gavage measured after 6 hrs by autoradiographic analysis; format: ADME, organism-based; parameters: dose 20 mg/kg, dosed compound name [14C]Sunitinib; conditions: in vivo, po
[11] = test system: Large intestine; assay: Drug concentration in male albino rat large intestine assessed as radioactivity per gram of tissue at 20 mg/kg administered as single dose via gastric gavage measured after 6 hrs by autoradiographic analysis; format: ADME, organism-based; parameters: dose 20 mg/kg, dosed compound name [14C]Sunitinib; conditions: in vivo, po
[12] = Drug concentration in male albino rat lachrymal gland assessed as radioactivity per gram of tissue at 20 mg/kg administered as single dose via gastric gavage measured after 3 hrs by autoradiographic analysis; format: ADME, organism-based; parameters: dose 20 mg/kg, dosed compound name [14C]Sunitinib; conditions: in vivo, po
[13] = test system: Thymus; assay: Drug concentration in female albino rat thymus assessed as radioactivity per gram of tissue at 20 mg/kg administered as single dose via gastric gavage measured after 6 hrs by autoradiographic analysis; format: ADME, organism-based; parameters: dose 20 mg/kg, dosed compound name [14C]Sunitinib; conditions: in vivo, po
[14] = Drug concentration in female albino rat thyroid gland assessed as radioactivity per gram of tissue at 20 mg/kg administered as single dose via gastric gavage measured after 6 hrs by autoradiographic analysis; format: ADME, organism-based; parameters: dose 20 mg/kg, dosed compound name [14C]Sunitinib; conditions: in vivo, po
[15] = test system: Liver; assay: Drug concentration in male Lister Hooded pigmented rat liver assessed as radioactivity per gram of tissue at 20 mg/kg administered as single dose via gastric gavage measured after 168 hrs by autoradiographic analysis; format: ADME, organism-based; parameters: dose 20 mg/kg, dosed compound name [14C]Sunitinib; conditions: in vivo, po
[16] = test system: Spleen; assay: Drug concentration in female albino rat spleen assessed as radioactivity per gram of tissue at 20 mg/kg administered as single dose via gastric gavage measured after 3 hrs by autoradiographic analysis; format: ADME, organism-based; parameters: dose 20 mg/kg, dosed compound name [14C]Sunitinib; conditions: in vivo, po
[17] = test system: Blood; assay: Drug concentration in male Lister Hooded pigmented rat blood assessed as radioactivity per gram of tissue at 20 mg/kg administered as single dose via gastric gavage measured after 168 hrs by autoradiographic analysis; format: ADME, organism-based; parameters: dose 20 mg/kg, dosed compound name [14C]Sunitinib; conditions: in vivo, po
[18] = test system: Adrenal; assay: Drug concentration in female Lister Hooded pigmented rat adrenal assessed as radioactivity per gram of tissue at 20 mg/kg administered as single dose via gastric gavage measured after 24 hrs by autoradiographic analysis; format: ADME, organism-based; parameters: dose 20 mg/kg, dosed compound name [14C]Sunitinib; conditions: in vivo, po
Summary of the method: (§2)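 Pigmented Lister Hooded rats, 7-8 weeks old, received [14C]sunitinib L-malate by gavage at 20 mg/kg (15 mg freebase/kg, 100 µCi/kg). One rat per sex was killed by CO2 at each of 24, 72, 168 and 336 h. Carcasses were frozen in solid CO2/hexane and cut into 30 µm sagittal sections, then freeze-dried. Tissue radioactivity was quantified by whole-body autoradiography calibrated against standards by regression (LOQ 0.04–0.06 µg eq/g).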

[19] = test system: Thymus; assay: Drug concentration in male albino rat thymus assessed as radioactivity per gram of tissue at 20 mg/kg administered as single dose via gastric gavage measured after 24 hrs by autoradiographic analysis; format: ADME, organism-based; parameters: dose 20 mg/kg, dosed compound name [14C]Sunitinib; conditions: in vivo, po
[20] = test system: Kidney; assay: Drug concentration in male albino rat kidney assessed as radioactivity per gram of tissue at 20 mg/kg administered as single dose via gastric gavage measured after 72 hrs by autoradiographic analysis; format: ADME, organism-based; parameters: dose 20 mg/kg, dosed compound name [14C]Sunitinib; conditions: in vivo, po
[21] = Drug concentration in female albino rat skeletal muscle assessed as radioactivity per gram of tissue at 20 mg/kg administered as single dose via gastric gavage measured after 24 hrs by autoradiographic analysis; format: ADME, organism-based; parameters: dose 20 mg/kg, dosed compound name [14C]Sunitinib; conditions: in vivo, po
[22] = Drug concentration in female albino rat uveal tract assessed as radioactivity per gram of tissue at 20 mg/kg administered as single dose via gastric gavage measured after 24 hrs by autoradiographic analysis; format: ADME, organism-based; parameters: dose 20 mg/kg, dosed compound name [14C]Sunitinib; conditions: in vivo, po
[23] = test system: Heart; assay: Drug concentration in male albino rat heart assessed as radioactivity per gram of tissue at 20 mg/kg administered as single dose via gastric gavage measured after 24 hrs by autoradiographic analysis; format: ADME, organism-based; parameters: dose 20 mg/kg, dosed compound name [14C]Sunitinib; conditions: in vivo, po
[24] = test system: Zone of skin; assay: Drug concentration in female Lister Hooded pigmented rat abdomen skin assessed as radioactivity per gram of tissue at 20 mg/kg administered as single dose via gastric gavage measured after 24 hrs by autoradiographic analysis; format: ADME, organism-based; parameters: dose 20 mg/kg, dosed compound name [14C]Sunitinib; conditions: in vivo, po; summary of the method: as §2
[25] = test system: Small intestine; assay: Drug concentration in female Lister Hooded pigmented rat small intestine assessed as radioactivity per gram of tissue at 20 mg/kg administered as single dose via gastric gavage measured after 24 hrs by autoradiographic analysis; format: ADME, organism-based; parameters: dose 20 mg/kg, dosed compound name [14C]Sunitinib; conditions: in vivo, po
Summary of the method: (§3)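 Lister Hooded (pigmented) rats, ca 7-8 weeks old, acclimated 7 days, given [14C]sunitinib L-malate by gastric gavage at 20 mg/kg (15 mg freebase/kg, 100 µCi/kg). One male and one female killed by CO2 at 24, 72, 168 and 336 h. Carcasses frozen in solid CO2/hexane and embedded in frozen cellulose. 30 µm sagittal cryosections were freeze-dried. Tissue radioactivity measured by quantitative whole-body autoradiography against calibration standards, with background subtracted.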

[26] = test system: Large intestine; assay: Drug concentration in female albino rat large intestine assessed as radioactivity per gram of tissue at 20 mg/kg administered as single dose via gastric gavage measured after 72 hrs by autoradiographic analysis; format: ADME, organism-based; parameters: dose 20 mg/kg, dosed compound name [14C]Sunitinib; conditions: in vivo, po; summary of the method: as §1
[27] = test system: Spleen; assay: Drug concentration in female Lister Hooded pigmented rat spleen assessed as radioactivity per gram of tissue at 20 mg/kg administered as single dose via gastric gavage measured after 72 hrs by autoradiographic analysis; format: ADME, organism-based; parameters: dose 20 mg/kg, dosed compound name [14C]Sunitinib; conditions: in vivo, po; summary of the method: as §3
[28] = test system: Adrenal; assay: Drug concentration in female Lister Hooded pigmented rat adrenal assessed as radioactivity per gram of tissue at 20 mg/kg administered as single dose via gastric gavage measured after 336 hrs by autoradiographic analysis; format: ADME, organism-based; parameters: dose 20 mg/kg, dosed compound name [14C]Sunitinib; conditions: in vivo, po; summary of the method: as §3

CCN(CC)CCNC(=O)c1c(C)[nH]c(/[14CH]=C2\C(=O)Nc3ccc(F)cc32)c1C.O=C(O)C[C@H](O)C(=O)O
Cmax [1]: 243 ngequiv/ml | Radiolabel recovery [2]: 23.98 ugequiv | Radiolabel recovery [3]: 0.08 ugequiv | Radiolabel recovery [4]: 7.84 ugequiv | Radiolabel recovery [5]: 87.4% | Radiolabel recovery [6]: 85.1% | Radiolabel recovery [7]: 0.6% | Radiolabel recovery [8]: 12.39 ugequiv | Radiolabel recovery [9]: 2.63 ugequiv | Radiolabel recovery [10]: 13.57 ugequiv | Radiolabel recovery [11]: 5.38 ugequiv | Radiolabel recovery [12]: 8.82 ugequiv | Radiolabel recovery [13]: 9.8 ugequiv | Radiolabel recovery [14]: 11.23 ugequiv | Radiolabel recovery [15]: 0.06 ugequiv | Radiolabel recovery [16]: 30.72 ugequiv | Radiolabel recovery [17]: 0.06 ugequiv | Radiolabel recovery [18]: 3.59 ugequiv | Radiolabel recovery [19]: 0.58 ugequiv | Radiolabel recovery [20]: 0.16 ugequiv | Radiolabel recovery [21]: 0.33 ugequiv | Radiolabel recovery [22]: 0.61 ugequiv | Radiolabel recovery [23]: 0.36 ugequiv | Radiolabel recovery [24]: 3.23 ugequiv | Radiolabel recovery [25]: 1.16 ugequiv | Radiolabel recovery [26]: 0.09 ugequiv | Radiolabel recovery [27]: 0.23 ugequiv | Radiolabel recovery [28]: 0.66 ugequiv
